Converted amounts (≈) assume the structure as drawn.

Common to all, as to format: functional
Test [1] relates to Staphylococcus aureus. Description: Antimicrobial activity against Staphylococcus aureus ATCC 29213 by broth microdilution method. In outline:
(§1)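 Mueller Hinton broth microdilution; MIC read as the minimal inhibitory concentration. Run against a panel of indicator strains that included MRSA, S. aureus ATCC 29213, B. thuringiensis SCSIO BT01, M. luteus SCSIO ML 01 and E. faecalis ATCC 29212.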
In general terms: Dilution methods test growth across graded concentrations, often in twofold steps.

Test [2] concerns Staphylococcus aureus. The test can be described thus: Antimicrobial activity against methicillin-resistant Staphylococcus aureus isolate shhs-A1 by broth microdilution method. In outline:
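Minimal inhibitory concentration determined by broth microdilution in Mueller Hinton broth against methicillin-resistant S. aureus shhs-A1, one strain of an indicator panel that also included S. aureus ATCC 29213, B. thuringiensis SCSIO BT01, M. luteus SCSIO ML 01 and E. faecalis ATCC 29212.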

Test [3] relates to Micrococcus luteus. The test can be described thus: Antimicrobial activity against Micrococcus luteus SCSIO ML01 by broth microdilution method. In outline:
as §1

Test [4] relates to Bacillus thuringiensis. The test can be described thus: Antimicrobial activity against Bacillus thuringiensis SCSIO BT01 by broth microdilution method. An outline of the steps:
as §1

Test [5] deals with Enterococcus faecalis. Description: Antimicrobial activity against Enterococcus faecalis ATCC 29212 by broth microdilution method. In outline: as §1

Broadly, the MIC is the lowest concentration found to suppress growth. The low end stands for a more susceptible organism, the high end for a less susceptible organism. Regarding `CCc1cc(O)cc(O)c1C(=O)O[C@H]1[C@H](O)[C@H](O)[C@H](OC/C2=C\C=C\C[C@H](O)/C(C)=C/[C@H](CC)[C@@H](O[C@@H]3OC(C)(C)[C@@H](OC(=O)C(C)C)[C@H](O)[C@@H]3O)/C(C)=C/C(C)=C/C[C@@H](CC)OC2=O)O[C@@H]1C`, the MIC in test [1] was > 128 µg/mL; in test [2] it was > 128 µg/mL; in test [3], > 128 µg/mL; in test [4], 16 µg/mL (≈ 16.7 µM); in test [5] it was > 128 µg/mL.
Consider `CC[C@H]1/C=C(\C)[C@@H](O)C/C=C/C=C(\CO[C@@H]2O[C@H](C)[C@@H](O)[C@H](O)[C@@H]2OC)C(=O)O[C@H]([C@@H](C)O)C/C=C(C)/C=C(\C)[C@@H]1O[C@@H]1OC(C)(C)[C@@H](OC(=O)C(C)C)[C@H](O)[C@@H]1O`, for which the MIC in test [1], in test [2], in test [3], in test [4] and in test [5] was > 128 µg/mL throughout.
Consider `CCc1cc(O)cc(O)c1C(=O)O[C@H]1[C@H](O)[C@H](OC)[C@H](OC/C2=C\C=C\C[C@H](O)/C(C)=C/[C@H](CC)[C@@H](O[C@@H]3OC(C)(C)[C@@H](OC(=O)C(C)C)[C@H](O)[C@@H]3O)/C(C)=C/C(C)=C/C[C@@H](C(C)=O)OC2=O)O[C@@H]1C`, for which the MIC in test [1] was > 128 µg/mL; in test [2], > 128 µg/mL; in test [3], > 128 µg/mL; in test [4], 8 µg/mL (≈ 8.1 µM); in test [5] it was > 128 µg/mL.
On to `CCc1cc(O)cc(O)c1C(=O)O[C@H]1[C@H](O)[C@H](OC)[C@H](OC/C2=C\C=C\C[C@H](O)/C(C)=C/[C@H](CC)[C@@H](O[C@@H]3OC(C)(C)[C@@H](OC(C)=O)[C@H](O)[C@@H]3O)/C(C)=C/C(C)=C/C[C@@H]([C@@H](C)O)OC2=O)O[C@@H]1C`, for which the MIC was 128 µg/mL (≈ 133 µM) in test [1]; > 128 µg/mL in test [2]; 64 µg/mL (≈ 66.6 µM) in test [3]; 8 µg/mL (≈ 8.32 µM) in test [4]; > 128 µg/mL in test [5].
As to `CCCc1cc(O)cc(O)c1C(=O)O[C@H]1[C@H](O)[C@H](OC)[C@H](OC/C2=C\C=C\C[C@H](O)/C(C)=C/[C@H](CC)[C@@H](O[C@@H]3OC(C)(C)[C@@H](OC(=O)C(C)C)[C@H](O)[C@@H]3O)/C(C)=C/C(C)=C/C[C@@H]([C@@H](C)O)OC2=O)O[C@@H]1C`, the MIC was 2 µg/mL (≈ 1.99 µM) in test [1]; 2 µg/mL (≈ 1.99 µM) in test [2]; 1 µg/mL (≈ 0.997 µM) in test [3]; 0.5 µg/mL (≈ 0.498 µM) in test [4]; 4 µg/mL (≈ 3.99 µM) in test [5].
In the case of `CCc1cc(O)cc(O)c1C(=O)O[C@H]1[C@H](O)[C@H](OC)[C@H](OC/C2=C\C=C\C[C@H](O)/C(C)=C/[C@H](CC)[C@@H](O[C@@H]3OC(C)(C)[C@@H](OC(=O)C(C)C)[C@H](O)[C@@H]3O)/C(C)=C/C(C)=C/C[C@@H]([C@@H](C)O)OC2=O)O[C@@H]1C`, the MIC was found to be 2 µg/mL (≈ 2.02 µM) in test [1]; 2 µg/mL (≈ 2.02 µM) in test [2]; 2 µg/mL (≈ 2.02 µM) in test [3]; 1 µg/mL (≈ 1.01 µM) in test [4]; 16 µg/mL (≈ 16.2 µM) in test [5].
Turning to `CC[C@@H]1C/C=C(C)/C=C(\C)[C@H](O[C@@H]2OC(C)(C)[C@@H](O)[C@H](O)[C@@H]2O)[C@@H](CC)/C=C(\C)[C@@H](O)C/C=C/C=C(\CO[C@@H]2O[C@H](CO)[C@@H](O)[C@H](O)[C@@H]2O)C(=O)O1`, the MIC in test [1], in test [2], in test [3], in test [4] and in test [5] was > 128 µg/mL each time.
On to `CCc1cc(O)cc(O)c1C(=O)O[C@H]1[C@H](O)[C@H](OC)[C@H](OC/C2=C\C=C\C[C@H](O)/C(C)=C/[C@H](CC)[C@@H](O[C@@H]3OC(C)(C)[C@@H](OC(=O)C(C)C)[C@H](O)[C@@H]3O)/C(C)=C/C(C)=C/C[C@@H](CC)OC2=O)O[C@@H]1C`, for which the MIC in test [1] was > 128 µg/mL; in test [2], > 128 µg/mL; in test [3], > 128 µg/mL; in test [4], 4 µg/mL (≈ 4.11 µM); in test [5] it was > 128 µg/mL.
As to `CC[C@H]1/C=C(\C)[C@@H](O)C/C=C/C=C(\CO[C@@H]2O[C@H](C)[C@@H](OC(=O)c3c(C)cc(O)cc3O)[C@H](O)[C@@H]2OC)C(=O)O[C@H]([C@@H](C)O)C/C=C(C)/C=C(\C)[C@@H]1O[C@@H]1OC(C)(C)[C@@H](OC(=O)C(C)C)[C@H](O)[C@@H]1O`, the MIC came out at 16 µg/mL (≈ 16.4 µM) in test [1]; 16 µg/mL (≈ 16.4 µM) in test [2]; 16 µg/mL (≈ 16.4 µM) in test [3]; 8 µg/mL (≈ 8.2 µM) in test [4]; 64 µg/mL (≈ 65.6 µM) in test [5].
On to `CCC(=O)O[C@H]1[C@H](O)[C@H](O)[C@H](O[C@H]2/C(C)=C/C(C)=C/C[C@@H]([C@@H](C)O)OC(=O)/C(CO[C@@H]3O[C@H](C)[C@@H](OC(=O)c4c(O)cc(O)cc4CC)[C@H](O)[C@@H]3OC)=C/C=C/C[C@H](O)/C(C)=C/[C@@H]2CC)OC1(C)C`, for which the MIC in test [1] turned out to be 8 µg/mL (≈ 8.2 µM); in test [2], 8 µg/mL (≈ 8.2 µM); in test [3], 16 µg/mL (≈ 16.4 µM); in test [4], 2 µg/mL (≈ 2.05 µM); in test [5], 32 µg/mL (≈ 32.8 µM).
As to `CCc1cc(O)cc(O)c1C(=O)O[C@H]1[C@H](O)[C@H](OC)[C@H](OC/C2=C\C=C\C[C@H](O)/C(C)=C/[C@H](CC)[C@@H](O[C@@H]3OC(C)(C)[C@@H](O)[C@H](O)[C@@H]3O)/C(C)=C/C(C)=C/C[C@@H](CC)OC2=O)O[C@@H]1C`, the MIC in test [1] was > 128 µg/mL; in test [2] it was > 128 µg/mL; in test [3], 8 µg/mL (≈ 8.86 µM); in test [4], 16 µg/mL (≈ 17.7 µM); in test [5] it was > 128 µg/mL.
In the case of `CCc1c(Cl)c(O)c(Cl)c(O)c1C(=O)O[C@H]1[C@H](O)[C@H](OC)[C@H](OC/C2=C\C=C\C[C@H](O)/C(C)=C/[C@H](CC)[C@@H](O[C@@H]3OC(C)(C)[C@@H](OC(=O)C(C)C)[C@H](O)[C@@H]3O)/C(C)=C/C(C)=C/C[C@@H]([C@@H](C)O)OC2=O)O[C@@H]1C` [FIDAXOMICIN], the MIC in test [1] was 4 µg/mL (≈ 3.78 µM); in test [2] it was 1 µg/mL (≈ 0.945 µM); in test [3], 4 µg/mL (≈ 3.78 µM); in test [4], 2 µg/mL (≈ 1.89 µM); in test [5] it was 16 µg/mL (≈ 15.1 µM).

These data come from ChEMBL document CHEMBL4145561, “Tiacumicin Congeners with Improved Antibacterial Activity from a Halogenase-Inactivated Mutant” (2018).
